# Source: PubChem (The Scripps Research Institute Molecular Screening Center)
# Sampled rows, rich in hits. Any-hit rate of the full collection: about 2.3%.
# TAAR1 antagonist: antagonists of human TAAR1 | CHO RD-HGA16 TAAR1, Fluo-8 calcium fluorescence, antagonist | inhibition, % at 3 µM | Q96RJ0 | actives 1.5% (n = 360,000);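 active = inhibition above a per-plate cutoff, the mean inhibition of test compounds on that plate plus 3 SD, cut at about 49% in these data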;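 also: 0% = DMSO plus EC80 beta-PEA response and 100% = DMSO alone without agonist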
# Target sequence (Q96RJ0 whole entry, looked up): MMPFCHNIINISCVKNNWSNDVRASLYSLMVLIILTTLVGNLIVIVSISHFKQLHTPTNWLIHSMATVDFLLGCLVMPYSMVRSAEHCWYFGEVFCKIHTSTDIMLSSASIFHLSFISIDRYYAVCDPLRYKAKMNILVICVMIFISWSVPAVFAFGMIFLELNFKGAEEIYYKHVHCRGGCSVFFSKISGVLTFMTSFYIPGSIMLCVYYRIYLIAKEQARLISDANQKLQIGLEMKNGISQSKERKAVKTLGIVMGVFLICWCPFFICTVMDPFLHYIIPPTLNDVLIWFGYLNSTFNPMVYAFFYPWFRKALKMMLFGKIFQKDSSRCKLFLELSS
#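 System: CHO RD-HGA16 cells bearing hTAAR1. Reagent: EC80 β-phenethylamine stimulus. Schedule: seeding 17-24 h prior, 75-min 37 °C, 30-min RT dye loading. Signal: Fluo-8 intracellular calcium dye fluorescence, real-time kinetic reads. Read-out: % inhibition from peak post-agonist over basal fluorescence ratio. Benchmarks: vehicle wells and EC80 agonist wells. Replicates: n of 1.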
# OXTR potentiator: potentiates the human oxytocin receptor response; CHO-OTR cells, Fluo-8 calcium fluorescence, potentiator mode; 0% = oxytocin EC15, 100% = EC100; activation, % at 3 µM; actives 0.061% (n = 320,000); AID 2445;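 active = activation above that plate's cutoff, the mean activation of tested compounds plus 3 SD, cut at about 6.6% in these data, passing the limit was not always enough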;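 also: 100% uses oxytocin at 75 nM as the full agonist control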
# Target sequence (P30559 whole entry, looked up): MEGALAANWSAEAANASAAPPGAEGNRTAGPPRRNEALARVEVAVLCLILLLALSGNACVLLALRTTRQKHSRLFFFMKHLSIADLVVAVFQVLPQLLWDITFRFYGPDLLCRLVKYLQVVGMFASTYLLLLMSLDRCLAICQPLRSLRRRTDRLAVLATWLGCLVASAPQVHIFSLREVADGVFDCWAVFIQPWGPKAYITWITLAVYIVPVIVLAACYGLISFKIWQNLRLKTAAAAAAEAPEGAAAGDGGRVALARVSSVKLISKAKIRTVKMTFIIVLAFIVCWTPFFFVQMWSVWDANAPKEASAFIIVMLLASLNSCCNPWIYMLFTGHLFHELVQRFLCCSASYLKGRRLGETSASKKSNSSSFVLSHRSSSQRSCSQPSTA
#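 Assay system: CHO cell line stably expressing human OTR. Reagent: EC15 oxytocin agonist. Dosing: single dose, 3.0 µM nominal final compound concentration. Timing: compound 6 min at room temperature before oxytocin, 100 s read. Signal: kinetic Fluo-8 calcium fluorescence. Controls: oxytocin EC15 low and EC100 high.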
# V1aR counter: V1a receptor agonism, counter-screen for OXTR agonists; actives 0.25% (n = 320,000); CHO-V1R cells, Fluo-8 calcium fluorescence, agonist mode; 0% DMSO, 100% 3 nM vasopressin; activation, % at 3 µM; P37288; AID 2797;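 active = activation above the mean activation of all tested compounds plus 3 SD, per screening run, cut at about 20% in these data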;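 also: signal is peak over basal fluorescence ratio across a 100 second FLIPR read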
# TAAR1 agonist: human TAAR1 agonism; CHO RD-HGA16 TAAR1, Fluo-8 calcium fluorescence; vehicle wells 0%, saturating PEA agonist 100%; actives 0.99% (n = 360,000); Q96RJ0; activation, % at 3 µM;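 active = activation above the mean activation of all test compounds in the run plus 3 SD, cut at about 38% in these data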
#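 test system = CHO RD-HGA16 cells carrying human TAAR1 plus Gα16 | schedule = 17-24 h seeding, 75 min 37 °C dye, 30 min RT | compound dosing = 3 µM single concentration | control set = DMSO and PEA EC100 | replicates = n 1 | signal = Fluo-8 fluorescence, 5 s baseline then 140 s kinetic read | measure = percent activation vs PEA EC100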
# OXTR ag: human OXTR agonism. CHO-OTR cells, Fluo-8 calcium fluorescence; normalized: DMSO 0%, oxytocin 100%. activation, % at 3 µM. actives 0.32% (n = 320,000). AID 2435;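 active = activation above the mean of all tested compounds plus 3 SD, cutoff set per screening run, cut at about 20% in these data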;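 also: peak over basal fluorescence ratio from a 100 s FLIPR kinetic read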
# TAAR1 ag confirm: human TAAR1 agonism, confirmed | shares compounds with TAAR1 agonist | CHO RD-HGA16 TAAR1, Fluo-8 calcium fluorescence; scaled: DMSO 0%, maximal phenethylamine 100% | activation, % at 3 µM | actives 82% (n = 2,400);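 active = activation above a cutoff set at the run's mean compound activation plus 3 SD, cut at about 39% in these data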
# Ga16 nonsel ag: nonselective agonist in parental cells, TAAR1 agonist counter-screen; shares compounds with TAAR1 agonist; CHO-Ga16 parental, Fluo-8 calcium fluorescence; normalized to maximal ATP response, DMSO zero; activation, % at 3 µM; actives 50% (n = 2,400);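 active = activation above the run cutoff, the mean activation over all tested wells plus 3 SD, cut at about 12% in these data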;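 also: 0% = DMSO wells and 100% = maximal ATP response on the peak over basal ratio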
# TAAR1 desens: TAAR1 response desensitization, agonist counter-screen; shares compounds with TAAR1 agonist; CHO RD-HGA16 hTAAR1, Fluo-8 calcium, beta-PEA response inhibition; inhibition, % at 3 µM; actives 46% (n = 2,400);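 active = inhibition above the run cutoff, the mean inhibition of all test compounds plus 3 SD, cut at about 49% in these data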;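 also: beta-PEA stimulus applied at its EC80; loss of beta-PEA calcium signal after compound pretreatment read as receptor desensitization; 0% = DMSO with beta-PEA at EC80 and 100% = DMSO alone without agonist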
# Ga16 antag count: nonselective Ga16 antagonist in TAAR1 agonist counter-screen. inhibition, % at 3 µM. CHO-Ga16 ATP-induced calcium, Fluo-8 fluorescence. shares compounds with TAAR1 agonist. actives 39% (n = 2,400);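 active = inhibition above the plate's mean compound inhibition plus 3 SD, computed per plate, cut at about 22% in these data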;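 also: 0% = EC80 ATP with DMSO and 100% = DMSO wells without ATP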
# Starred values were filed as active, the others as inactive; / = not tested or not shown.
SMILES,TAAR1 antagonist,OXTR potentiator,V1aR counter,TAAR1 agonist,OXTR ag,TAAR1 ag confirm,Ga16 nonsel ag,TAAR1 desens,Ga16 antag count
O=C(Cc1ccc([N+](=O)[O-])cc1)N1CCc2ccccc2C1,-3.7,8.6,0.1,54.7*,-1.2,74.0*,7.2,24.4,5.5
Cn1c(=O)c(C(=O)COc2ccc(C#N)cc2)c(N)n(Cc2ccccc2)c1=O,49.7*,-38.1,28.3*,118.8*,31.9*,99.6*,52.5*,49.1*,27.4*
O=C(C1CCCN(S(=O)(=O)c2cccc3nsnc23)C1)N1CCc2ccccc2C1 (centres undefined),2.6,-16.8,5.5,46.7*,5.2,54.1*,9.7,42.7,22.7*
NC(c1ccccc1)c1csc(NC(=O)Nc2cccc(Cl)c2)n1 (centres undefined),28.6,/,/,64.4*,/,74.2*,21.9*,57.4*,35.8*
Oc1cccc2ccc(Nc3ccccn3)nc12,3.2,-10.9,-0.9,47.8*,3.1,57.9*,2.0,-4.8,-3.5
Cn1c2c(c(=O)n(C)c1=O)CN(CCc1ccccc1)CN2,60.5*,-1.8,0.8,91.3*,0.1,73.7*,2.6,45.0,8.5
CCc1c(Cc2ccccc2)ncn1CCc1ccccc1OC,-0.8,/,/,51.8*,/,74.8*,2.0,21.0,10.4
CCOc1cc(CNCCc2ccc(S(N)(=O)=O)cc2)ccc1OCc1ccc(Cl)cc1,47.2,-23.1,27.2*,68.6*,37.0*,84.6*,46.0*,91.3*,71.9*
COc1ccccc1N1CCN(C(=O)c2ccc(CS(=O)(=O)c3ccccc3OC)o2)CC1,37.8,-5.0,1.9,58.6*,1.2,58.9*,21.1*,55.0*,33.8*
Cc1nc2ccc(NC(=O)c3cccc(S(=O)(=O)N(C)c4ccccc4)c3)cc2s1,/,-9.0,5.5,/,-0.3,/,/,/,/
Cc1nn(-c2cccc(Cl)c2)nc1C(=O)Nc1cccc(C(=O)NC2CC2)c1,46.3,-7.6,1.2,6.3,-1.3,/,/,/,/
NCCOc1ccc(C23CC4CC(CC(C4)C2)C3)cc1,15.5,-12.1,1.4,81.4*,6.4,94.0*,59.8*,81.4*,76.0*
Cc1ccc(-n2nc3c(=O)n(CCCC(=O)NCCc4ccccc4)nc(C)c3c2C)cc1,-23.0,-9.4,-1.3,41.0*,-1.5,36.2,5.0,-0.6,8.0
CCN(C(=O)COC(=O)C1CCN(S(=O)(=O)c2ccc3c(c2)OCCO3)CC1)C1CCCCC1,-36.0,-0.3,-0.8,-1.1,-0.9,/,/,/,/
O=[N+]([O-])c1ccc(CN2CCC(Cc3ccccc3)CC2)cc1,0.3,/,/,-2.4,/,/,/,/,/
CC(=O)c1ccc(N2CCN(C(=O)c3ccc(Cn4c(=S)[nH]c5ccc(N6CCOCC6)cc5c4=O)cc3)CC2)cc1,-10.2,-9.4,-0.4,52.9*,-1.1,-0.1,5.8,1.8,10.1
Cc1cc(C)n(-c2nc(NC(C)(C)C)nc(NC(C)(C)C)n2)n1,-4.5,-6.8,-0.2,4.5,-2.0,/,/,/,/
COC(=O)[C@]12CCCCC=C1N(Cc1ccco1)C(=O)[C@H](CC(=O)NCCc1ccccc1OC)C2,9.1,/,/,50.6*,/,31.0,2.7,25.7,20.2
Cc1ccc(S(=O)(=O)Cc2ccc(C(=O)N3CCc4ccccc4C3)o2)cc1,64.1*,-3.6,0.0,69.0*,-0.3,48.0*,5.3,10.7,16.4
O=C(Nc1cccc(C(F)(F)F)c1)C1CCN(S(=O)(=O)c2cccnc2)CC1,14.9,-8.3,4.2,7.1,4.7,/,/,/,/
CCOC(=O)C1CCCN(C(c2ccccn2)c2c(C)[nH]c3ccccc23)C1 (centres undefined),70.7*,0.6,0.5,66.5*,-0.5,74.2*,2.2,83.7*,0.8
Cc1cc(C)nc(OC(C(=O)O)C(OCCc2ccccc2)(c2ccccc2)c2ccccc2)n1 (centres undefined),17.6,-19.9,-1.2,98.9*,-2.1,126.0*,84.6*,19.7,3.0
O=Cc1coc([B-](F)(F)F)c1,-16.9,/,/,4.8,/,/,/,/,/
COc1ccc(OC)c(NC(=O)C2CCN(C(=O)C3CC(=O)N(c4ccc(C)cc4)C3)CC2)c1 (centres undefined),-6.4,-0.2,-0.1,3.3,0.1,/,/,/,/
O=C(Cc1ccccc1)NC(CSSCC(NC(=O)Cc1ccccc1)C(=O)O)C(=O)O (centres undefined),4.3,/,/,3.4,/,/,/,/,/
SMILES,TAAR1 antagonist,OXTR potentiator,V1aR counter,TAAR1 agonist,OXTR ag,TAAR1 ag confirm,Ga16 nonsel ag,TAAR1 desens,Ga16 antag count
COc1cc(-c2cnc3c(NC=O)cc(-c4ccc(C)cc4)cn23)cc(OC)c1OC,0.7,/,/,23.8,/,/,/,/,/
C[C@H](CO)N1C[C@H](C)[C@@H](CN(C)C(=O)Cc2ccccc2)OCc2cn(nn2)CCCC1=O,5.8,/,/,3.8,/,/,/,/,/
Cc1ccc(CN2CCc3c(OCC(=O)Nc4cc(C)ccc4C)cccc3C2=O)cc1,/,-13.6,1.4,/,-0.2,/,/,/,/
O=C(NC1CCCCC1)c1cc(-c2ccc(F)cc2)on1,3.8,-11.5,0.6,-0.1,0.4,/,/,/,/
CCS(=O)(=O)N1Cc2ccccc2CC1C(=O)Nc1cccc(S(=O)(=O)N(C)C)c1 (centres undefined),2.4,2.5,0.8,-0.3,-0.7,/,/,/,/
COc1ccc(OC)c(NC(=O)N2CCc3ccccc3C2)c1,-13.1,-5.5,-1.0,43.5*,-1.3,56.6*,1.2,8.8,11.2
CN(C)c1ccc(/C=C2\SC(=S)N(Nc3ncc(C(F)(F)F)cc3Cl)C2=O)cc1,87.3*,-4.9,91.6*,122.6*,72.5*,76.1*,121.6*,77.2*,90.2*
COc1ccc(S(=O)(=O)NCC(=O)Nc2cccc(C)c2C)cc1OC,-8.5,0.4,-0.4,3.7,-0.6,/,/,/,/
CC(C)Cc1ccc(C(C)C(=O)Nc2ccc(O)cc2)cc1 (centres undefined),92.7*,-19.6,44.3*,119.4*,50.1*,108.4*,71.2*,100.7*,82.3*
O=C(COc1ccccc1)NC(=S)Nc1cccc2cc(O)ccc12,44.6,-9.7,11.8,71.9*,12.7,67.2*,24.2*,49.3*,29.2*
CCCCc1c(-c2ccccc2OC)ncn1CCc1cccc(F)c1,43.1,/,/,69.2*,/,65.5*,3.9,74.1*,20.9
COP(=O)(OC)c1nc(-c2cccc3ccccc23)oc1NCCc1ccccc1,75.2*,-4.1,-0.3,74.5*,-2.5,88.2*,7.6,83.0*,27.0*
O=C(COC(=O)Cn1cnc2ccccc2c1=O)Nc1ccc(Cl)cc1,13.6,-7.7,1.7,48.9*,1.3,65.5*,1.5,28.2,3.6
